Assay results taken from ChEMBL document CHEMBL3576824, “Phenolic diterpenoid derivatives as anti-influenza a virus agents” (ACS Med Chem Lett, 2015).
The source made the active and inactive calls.

Legend:
[1] = Cytotoxicity against MDCK cells assessed as reduction of cell viability; assay type: cell-based, Canis lupus familiaris; conditions: dog
Outline: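 Uninfected MDCK cells. CC50 is the concentration (μM) that reduced cell viability by 50%.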

[2] = tested on: Influenza A virus; assay: Antiviral activity against oseltamivir-sensitive Influenza A virus (A/Hong Kong/8/68(H3N2)) infected in MDCK cells assessed as protection against virus-induced cytocidal effect at 20 uM after 48 hrs by CellTiter-Glo assay relative to control; assay type: functional
Outline: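 Same cytocidal protection assay in MDCK cells with H3N2 virus, tested at concentrations up to 20 μM. The read-out is the percent inhibition of viral cytocidal effect, with 50% used as the threshold.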

[3] = tested on: Influenza A virus; assay: Antiviral activity against oseltamivir-sensitive Influenza A virus (A/Hong Kong/8/68(H3N2)) assessed as inhibition of viral infectivity in MDCK cells at 10 uM after 6 hrs by FITC conjugated anti-NP antibodies/DAPI staining-based confocal microscopic analysis; assay type: functional, organism-based
Outline: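 MDCK cells were infected at MOI = 1 in the presence of 10 μM compound for 6 h. Infected cells were stained with FITC-conjugated anti-NP antibody, with DAPI as nuclear stain, and imaged by confocal microscopy. Infected cells without compound served as control.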

[4] = Metabolic stability in human plasma assessed as compound remaining at 1 uM after 2 hrs by reverse phase HPLC analysis; assay type: ADME, cell-free; conditions: read-out: Stability
Outline: (§1)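 Compound incubated in 80% human plasma at 37 °C for varying times. Initial and remaining parent compound were quantified by reverse-phase HPLC. Benfluorex served as control. Data are averages of duplicate experiments.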

[5] = Metabolic stability in human plasma assessed as compound remaining at 1 uM after 10 mins by reverse phase HPLC analysis; assay type: ADME, cell-free; conditions: read-out: Stability; outline: as §1

SMILES | CC50 [1] [µM] | Activity [2] [%] | inhibition [3] | remaining at 2 h, 1 µM [4] [%] | remaining at 10 min, 1 µM [5] [%]
C[C@]1(C(=O)OCc2ccccc2)CCC[C@]2(C)c3cc(O)ccc3CC[C@@H]12 | > 40 | <50 |  |  | 
C[C@]1(C(=O)O)CCC[C@]2(C)c3cc(O)ccc3CC[C@@H]12 [PODOCARIC ACID] | 91.2 | <50 |  |  | 
COC(=O)[C@@]1(C)CCC[C@]2(C)c3cc(OC(=O)C(C)C)ccc3CC[C@@H]12 | > 40 | <50 |  |  | 
CC(C)c1c(O)ccc2c1CC[C@H]1C(C)(C)CCC[C@]21C [TOTAROL] | 21 | <50 |  |  | 
COC(=O)[C@@]1(C)CCC[C@]2(C)c3cc(OC)ccc3C(=O)C[C@@H]12 | > 40 | <50 |  |  | 
COC(=O)[C@@]1(C)CCC[C@]2(C)c3cc(OC(=O)CCBr)ccc3CC[C@@H]12 | > 40 | <50 | Active |  | 
C[C@]1(C(=O)O)CCC[C@]2(C)c3cc(OC(=O)CCC(=O)O)ccc3CC[C@@H]12 | > 40 | <50 |  |  | 
C=CC(=O)Oc1ccc2c(c1)[C@@]1(C)CCC[C@](C)(C(=O)NC)[C@@H]1CC2 | > 40 | <50 |  |  | 
COC(=O)[C@@]1(C)CCC[C@]2(C)c3cc(OC(=O)C(C)F)ccc3CC[C@@H]12 (stereo partly specified) | > 40 | <50 |  |  | 
COC(=O)[C@@]1(C)CCC[C@]2(C)c3cc(OC(=O)CCCCBr)ccc3CC[C@@H]12 | > 40 | <50 |  |  | 
COC(=O)[C@@]1(C)CCC[C@]2(C)c3cc(O)ccc3CC[C@@H]12 | > 40 | <50 |  | 86 | 
COC(=O)[C@@]1(C)CCC[C@]2(C)c3cc(OC(=O)CCCC(=O)O)ccc3CC[C@@H]12 | > 40 | <50 |  |  | 
C[C@]1(C(=O)OCc2ccccc2)CCC[C@]2(C)c3cc(OC(=O)CCC(=O)O)ccc3CC[C@@H]12 | > 40 | <50 |  |  | 
C=CC(=O)Oc1ccc2c(c1)[C@@]1(C)CCC[C@](C)(C(=O)OC)[C@@H]1CC2 | > 40 | <50 |  |  | 
C[C@]1(C(=O)OCc2ccccc2)CCC[C@]2(C)c3cc(OCCC(=O)O)ccc3CC[C@@H]12 | > 40 | <50 |  |  | 
CNC(=O)[C@@]1(C)CCC[C@]2(C)c3cc(O)ccc3CC[C@@H]12 | > 40 | <50 |  |  | 
COC(=O)[C@@]1(C)CCC[C@]2(C)c3cc(OC(=O)CCCCCBr)ccc3CC[C@@H]12 | > 40 | <50 |  |  | 
COC(=O)[C@@]1(C)CCC[C@]2(C)c3cc(OC(=O)CCCBr)ccc3CC[C@@H]12 | > 40 | <50 |  |  | 
COC(=O)[C@@]1(C)CCC[C@]2(C)c3cc(OCCC(=O)O)ccc3CC[C@@H]12 | > 40 | <50 |  |  | 
COC(=O)[C@@]1(C)CCC[C@]2(C)c3cc(OC(=O)CCC(=O)O)ccc3CC[C@@H]12 | > 40 | <50 |  |  | 
COC(=O)[C@@]1(C)CCC[C@]2(C)c3cc(OC)ccc3CC[C@@H]12 | > 40 | <50 |  |  | 
COC(=O)[C@@]1(C)CCC[C@]2(C)c3cc(OC(=O)C4CC4)ccc3CC[C@@H]12 | > 40 | <50 |  |  | 
COC(=O)[C@@]1(C)CCC[C@]2(C)c3cc(OC(C)=O)ccc3CC[C@@H]12 | > 40 | <50 |  |  | 30
C=CC(=O)Oc1ccc2c(c1)[C@@]1(C)CCC[C@](C)(C(=O)OCc3ccccc3)[C@@H]1CC2 | > 40 | <50 |  |  | 
